Compound activity (PubChem BioAssay)
A selection: hits, their analogues and other compounds. The true share with any hit is near 2.9%.
DENV2 CPE rescue – protects cells from dengue virus 2 cytopathic effect. DENV2-infected cells, cytopathic effect rescue, plate reader. CPE inhibition, % at 9.99 µM. 350,000 compounds, 1.7% hits. AID 651640; in the data active = CPE inhibition above about 20%, passing the limit was not always enough; tested in BHK-21 cells;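 note: 0% = median of neutral control wells and 100% = median of positive control wells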
ERAP1 inh – inhibitors of human ERAP1 aminopeptidase. recombinant ERAP1, Leu-AMC fluorescence, 60 min. inhibition, % at 10.7 µM. 340,000 compounds, 0.15% hits. AID 652197;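 active = mean replicate inhibition of at least 30%, or all replicates individually reaching that 30% level; inactive = mean below 30% and not every replicate reaching it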;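 note: 0% = neutral control wells and 100% = L-leucinethiol positive control wells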
SIRT5 inh – blocks human SIRT5 desuccinylation of peptide. inhibition, % at 15 µM. Purified SirT5, succinyl-peptide AMC, trypsin-coupled fluorescence. 330,000 compounds, 1.1% hits. AID 652115. Q9NXA8; in the data active = inhibition above about 15%
Target sequence (Q9NXA8 whole entry, looked up): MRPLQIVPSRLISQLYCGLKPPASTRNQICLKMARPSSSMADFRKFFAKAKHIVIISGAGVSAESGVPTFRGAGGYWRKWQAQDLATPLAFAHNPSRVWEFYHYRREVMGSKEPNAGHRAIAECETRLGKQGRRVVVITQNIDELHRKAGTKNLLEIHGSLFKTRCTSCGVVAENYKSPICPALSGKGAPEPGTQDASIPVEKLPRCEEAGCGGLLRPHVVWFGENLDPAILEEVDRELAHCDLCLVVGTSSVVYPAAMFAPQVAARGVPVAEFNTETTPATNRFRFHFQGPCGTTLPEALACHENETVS
CAL PDZ FP-1 – blocks peptide binding to human CAL PDZ domain | purified CAL PDZ, TMR-peptide fluorescence polarization, 1 h | inhibition, % at 20 µM | 330,000 compounds, 0.02% hits | AID 504414;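 active = highest replicate inhibition of at least 40%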;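 note: plate controls were DMSO neutral control wells for no effect and unlabeled competitor peptide control wells for full effect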
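material = purified tagged CAL PDZ domain construct (CerCALP) | buffer or medium = sodium phosphate/NaCl buffer pH 7.4 with TCEP, IgG, Thesit | reagent = TMR-labelled reporter peptide T*-PRC34 bound in PDZ groove | incubation = 1 h room-temperature incubation prior to read | measured by = fluorescence polarization (mP) | evaluation = percent inhibition from loss of millipolarization | control set = unlabelled peptide and DMSO controls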
S100A4 inh HTS – S100A4-myosin IIA interaction inhibition; P26447; S100A4/TAMRA-MyoIIA peptide fluorescence polarization; inhibition, % at 10.7 µM; 360,000 compounds, 0.14% hits;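 active = mean inhibition of at least 70% across replicates, with every replicate also reaching that level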
Target sequence (P26447 whole entry, looked up): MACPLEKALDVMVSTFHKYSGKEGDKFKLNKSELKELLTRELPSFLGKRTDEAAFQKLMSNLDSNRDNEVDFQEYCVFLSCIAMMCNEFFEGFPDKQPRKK
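Assay system: human S100A4 monomer with TAMRA-labelled myosin IIA peptide / Buffer or medium: Calcium-containing HEPES buffer, pH 7.2 / Reagent: TAMRA-labelled myosin IIA heavy-chain peptide probe, 5 nM / Compound: one dose per compound / Timing: polarization read 5 min after assay mix addition, stable 5–60 min / Benchmarks: neutral control DMSO, positive control TFP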
CAL PDZ FP-2 – CAL PDZ (human) peptide binding inhibition | 300,000 compounds, 0.92% hits | purified CAL PDZ, TMR-peptide fluorescence polarization, 1 h | inhibition, % at 24.9 µM;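 active = mean inhibition of at least 30% with at least half of replicates also reaching 30%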;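 note: 0% = DMSO neutral control and 100% = excess unlabeled competitor peptide PRC23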
* hit, by the source's call; ? = inconclusive; nt = no result given; ! = a repeat was not active.

SMILES	DENV2 CPE rescue	ERAP1 inh	SIRT5 inh	CAL PDZ FP-1	S100A4 inh HTS	CAL PDZ FP-2
COc1ccccc1C#Cc1ccc([C@H]2[C@@H](CO)N3CCCCN(C(=O)C4CCCC4)C[C@@H]23)cc1	1	2	19*	nt	-2	nt
C[C@@H]1CCCCO[C@@H](CN(C)C(=O)Nc2ccc(F)cc2)[C@@H](C)CN([C@@H](C)CO)C(=O)c2cc(NC(=O)Nc3ccc(F)cc3)ccc2O1	-17	2	3	nt	-9	nt
CC(=O)N(C)C[C@@H]1Oc2cc(C#CCN(C)C)ccc2S(=O)(=O)N([C@@H](C)CO)C[C@H]1C	0	-2	9	nt	2	nt
Cc1ccc(C(C[N+](=O)[O-])c2c(C)[nH]n(-c3ccccc3)c2=O)cc1 (stereo unspecified)	6	-1	26*	-1	4	nt
Cc1ccc(NC(=O)CN2C(=O)S/C(=C\c3ccc(OCC(=O)O)c(Br)c3)C2=O)cc1	-6	0	17*	-2	-8	-10
COc1ccccc1CC(=O)NC1CCCc2ccccc21 (stereo unspecified)	0	4	-1	-1	-6	1
O=C(O)C(Cc1ccccc1)N1C(=O)/C(=C/C=C/c2ccco2)SC1=S (stereo unspecified)	6	15	45*	-1	-86	-2
COCC(=O)Nc1ccc2c(c1)OC[C@H](C)N(Cc1ccccc1F)C[C@@H](C)[C@H](OC)CN(C)C2=O	-5	-3	2	nt	-3	nt
COc1ccc(NC(=O)Nc2ccc3c(c2)C(=O)N([C@H](C)CO)C[C@@H](C)[C@H](CN(C)C(=O)C2CCCCC2)OCCCC[C@H](C)O3)cc1	21*	0	4	nt	-3	nt
CO[C@H]1CN(C)C(=O)c2ccc(NC(=O)c3cnccn3)cc2OC[C@@H](C)N(CC2CC2)C[C@@H]1C	22*	2	10	nt	-2	nt
c1ccc2nc(N3CCOCC3)c(N3CCCC3)nc2c1	8	2	2	9	-8	71*
CNC[C@H]1OCCCC[C@@H](C)Oc2ccc(NC(=O)NC3CCCCC3)cc2C(=O)N([C@H](C)CO)C[C@H]1C	?	-2	-1	nt	-14	nt
C[C@@H](NC(=O)C[C@@H]1C[C@@H]2c3cc(NC(=O)C4CCOCC4)ccc3O[C@@H]2[C@@H](CO)O1)c1ccccc1	-2	-2	0	nt	-21	nt
CC(C)NC(=O)N1[C@H](CO)[C@H]2c3ccccc3N(C(=O)Nc3ccc(F)cc3)C[C@H]21	27*	0	-1	nt	-3	nt
C[C@H]1CN([C@@H](C)CO)C(=O)c2cc(-c3ccccc3)cnc2O[C@@H]1CN(C)Cc1ccc(C(=O)O)cc1	3	1	-4	nt	3	nt
CCOc1cccc(C2NC(=S)NC(C)=C2C(=O)Nc2ccccc2)c1 (stereo unspecified)	nt	nt	nt	0	nt	-3
CN(C)C(=O)C[C@@H]1CC[C@@H](NC(=O)C2CCOCC2)[C@H](CO)O1	-2	-1	1	nt	12	nt
C[C@@H]1CN([C@H](C)CO)C(=O)Cc2cc(NC(=O)Nc3ccc(C(F)(F)F)cc3)ccc2O[C@H]1CN(C)Cc1ccc(C(=O)O)cc1	24*	2	5	nt	3	nt
CCn1c(/C=C/c2ccccc2)nc2ccccc21	nt	nt	nt	nt	nt	-11
CC1(Cc2cccc(F)c2)C(=O)Nc2ccc(-c3cccnc3)cc21 (stereo unspecified)	54*	0	nt	nt	4	nt
N#Cc1cccnc1N1CCC(C(N)=O)CC1	4	nt	nt	-1	-2	-1
O=C(c1ccc2c(c1)OCO2)C1CCCN(Cc2cc(F)ccc2-n2cccn2)C1 (stereo unspecified)	-2	-1	-1	-1	-6	57*
O=C(O)CC1S/C(=N/N=C/C2CC=CCC2)NC1=O (stereo unspecified)	0	2	112*	0	3	1
C[C@@H]1CN([C@@H](C)CO)C(=O)c2cc(NS(=O)(=O)c3ccccc3)ccc2O[C@@H](C)CCCCO[C@H]1CN(C)C(=O)Nc1ccc(C(F)(F)F)cc1	7	1	nt	nt	-11	nt
C[C@H](CO)N1C[C@H](C)[C@@H](CN(C)C(=O)Nc2cccc3ccccc23)Oc2ccc(NS(=O)(=O)c3ccccc3)cc2C1=O	0	2	-3	nt	7	nt
SMILES	DENV2 CPE rescue	ERAP1 inh	SIRT5 inh	CAL PDZ FP-1	S100A4 inh HTS	CAL PDZ FP-2
CC1(C(=O)Nc2ccc3c(c2)OCCO3)CCC(=O)N1CC(F)(F)F (stereo unspecified)	-8	2	-2	nt	-2	nt
C[C@@H]1CN([C@H](C)CO)C(=O)c2cc(NS(=O)(=O)c3ccccc3)ccc2O[C@@H](C)CCCCO[C@@H]1CN(C)Cc1ccc(Cl)c(Cl)c1	4	-3	15*!	nt	-1	nt
COc1ccccc1NC(=O)N1CCCCN2[C@H](C1)[C@@H](c1ccc(C#CC3CCCC3)cc1)[C@@H]2CO	-11	1	16*	nt	1	nt
C[C@H](CO)N1C[C@H](C)[C@@H](CN(C)Cc2ccc(Cl)c(Cl)c2)OCCCC[C@H](C)Oc2ccc(N(C)C)cc2C1=O	30*	-2	-2	nt	-7	nt
CN(C)CCCNC(=O)C[C@H]1CC[C@H]2[C@H](COc3ccc(NC(=O)c4ccc5c(c4)OCO5)cc3C(=O)N2C)O1	7	nt	-6	nt	?	nt
CN(C)CC#Cc1ccc([C@H]2[C@H](CO)N3CCCCN(C(=O)Nc4cc(F)ccc4F)C[C@@H]23)cc1	32*	1	-1	nt	7	nt
Cc1ccc(S(=O)(=O)Nc2ccc3c(c2)C(=O)N([C@@H](C)CO)C[C@@H](C)[C@H](CN(C)C(=O)Nc2ccc(C(F)(F)F)cc2)OCCCC[C@@H](C)O3)cc1	?	8	1	nt	0	nt
CCCC#Cc1ccc([C@H]2[C@@H](CO)N3C(=O)CN(C(=O)Nc4ccc(F)cc4)C[C@H]23)cc1	-6	0	-3	nt	-11	nt
C[C@H](CO)N1C[C@H](C)[C@H](CN(C)Cc2ccc(Oc3ccccc3)cc2)Oc2ccc(NC(=O)CCCCCC(=O)Nc3ccccc3N)cc2CC1=O	7	0	30*	nt	4	nt
Cc1noc(C)c1S(=O)(=O)Nc1ccc2c(c1)C(=O)N([C@@H](C)CO)C[C@H](C)[C@H](CN(C)Cc1ccc(C(=O)O)cc1)OCCCC[C@@H](C)O2	50*	-5	0	nt	13	nt
O=C(CC1CC1)N1[C@H](CO)[C@@H](c2ccccc2)C12CN(Cc1ccccc1F)C2	7	-3	-3	nt	0	nt
Cc1cc(C(=O)Nc2ccc3c(c2)C(=O)N(C)[C@H]2CC[C@@H](CC(=O)NC4CCCC4)O[C@@H]2CO3)no1	17	2	6	nt	-13	nt
C[C@@H]1CCCCO[C@H](CN(C)Cc2ccncc2)[C@H](C)CN([C@@H](C)CO)C(=O)c2cc(NS(=O)(=O)c3cn(C)cn3)ccc2O1	7	-1	-2	nt	13	nt
Cc1ccc(S(=O)(=O)Nc2ccc3c(c2)CC(=O)N([C@H](C)CO)C[C@@H](C)[C@@H](CN(C)Cc2ccc(Oc4ccccc4)cc2)O3)cc1	38*	-1	1	nt	3	nt
